# Laboratory results from ChEMBL document CHEMBL4689842, “EUbOPEN Chemogenomics Library wave 1” (2021).
# Assays:
# Type in all cases: toxicity, cell-based
# U2OS [1] = test: Multiplex assay against U2OS; settings: human
# Procedure, shortened: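 Live cells were stained at seeding with Hoechst33342, BioTracker Green Microtubule Cytoskeleton Dye, MitoTracker Red and Annexin V Alexa Fluor 680, then imaged on a CQ1 microscope at 37°C and 5% CO2 after compound addition. CellPathfinder machine-learning gating split cells into Hoechst high-intensity objects or normal cells. Normal cells were split into healthy, pyknosed or fragmented nuclei, and pyknosed cells into mitotic or apoptotic. Tubulin, mitochondrial-mass and membrane-permeability phenotypes are per cents of healthy-nucleus cells.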
# Fibroblast = test: Incucyte cell viability with human fibroblast; settings: 10 µM, compound concentration 10 uM; also: filed as whole numbers so only -1 and 0 and 1 occur
# U2OS [2] = test: Incucyte cell viability with U2OS; settings: human, 10 µM, compound concentration 10 uM; also: filed as whole numbers so only -1 and 0 and 1 occur
# [3] = 24 h, 10 µM, compound concentration 10 uM, replicate 1
# [4] = 24 h, 10 µM, compound concentration 10 uM, replicate 2
# [5] = 48 h, 1 µM, compound concentration 1 uM, replicate 1
# [6] = 48 h, 1 µM, compound concentration 1 uM, replicate 2
# [7] = 48 h, 10 µM, compound concentration 10 uM, replicate 1
# [8] = 48 h, 10 µM, compound concentration 10 uM, replicate 2
# [9] = 0 h, replicate number 1, timepoint 0 hours
# [10] = 12 h, replicate number 1, timepoint 12 hours
# [11] = 18 h, replicate number 1, timepoint 18 hours
# [12] = 24 h, replicate number 1, timepoint 24 hours
compound,measurement,setting,value
CN(c1cc(C(F)(F)F)nc(OCCC(=O)O)n1)c1cccc2c1CCC2,Population Hoechst High Intensity Objects (%),U2OS [1]; [3],3%
same,Population Membrane Permeable-Phenotype (%),U2OS [1]; [3],5%
same,Population Mitochondria Different-Phenotype (%),U2OS [1]; [3],10%
same,Population Mitotic Cells (%),U2OS [1]; [3],47%
same,Population Normal (%),U2OS [1]; [3],96%
same,Population Pyknosed Nuclei (%),U2OS [1]; [3],7%
same,Population Tubulin-Different-Phenotype (%),U2OS [1]; [3],14%
same,Total Cell Count,U2OS [1]; [3],176
same,Population Apoptotic (%),U2OS [1]; [4],0%
same,Population Fragmented Nuclei (%),U2OS [1]; [4],13%
same,Population Healthy Nuclei (%),U2OS [1]; [4],81%
same,Population Hoechst High Intensity Objects (%),U2OS [1]; [4],13%
same,Population Membrane Permeable-Phenotype (%),U2OS [1]; [4],3%
same,Population Mitochondria Different-Phenotype (%),U2OS [1]; [4],13%
same,Population Mitotic Cells (%),U2OS [1]; [4],100%
same,Population Normal (%),U2OS [1]; [4],86%
same,Population Pyknosed Nuclei (%),U2OS [1]; [4],5%
same,Population Tubulin-Different-Phenotype (%),U2OS [1]; [4],44%
same,Total Cell Count,U2OS [1]; [4],79
same,Population Apoptotic (%),U2OS [1]; [5],43%
same,Population Fragmented Nuclei (%),U2OS [1]; [5],7%
same,Population Healthy Nuclei (%),U2OS [1]; [5],86%
same,Population Hoechst High Intensity Objects (%),U2OS [1]; [5],5%
same,Population Membrane Permeable-Phenotype (%),U2OS [1]; [5],4%
same,Population Mitotic Cells (%),U2OS [1]; [5],56%
same,Population Normal (%),U2OS [1]; [5],94%
same,Population Pyknosed Nuclei (%),U2OS [1]; [5],6%
same,Population Tubulin-Different-Phenotype (%),U2OS [1]; [5],8%
same,Total Cell Count,U2OS [1]; [5],200
same,Population Apoptotic (%),U2OS [1]; [6],40%
same,Population Fragmented Nuclei (%),U2OS [1]; [6],6%
same,Population Healthy Nuclei (%),U2OS [1]; [6],88%
same,Population Hoechst High Intensity Objects (%),U2OS [1]; [6],6%
same,Population Membrane Permeable-Phenotype (%),U2OS [1]; [6],5%
same,Population Mitochondria Different-Phenotype (%),U2OS [1]; [6],15%
same,Population Mitotic Cells (%),U2OS [1]; [6],60%
same,Population Normal (%),U2OS [1]; [6],93%
same,Population Pyknosed Nuclei (%),U2OS [1]; [6],4%
same,Population Tubulin-Different-Phenotype (%),U2OS [1]; [6],24%
same,Total Cell Count,U2OS [1]; [6],81
same,Population Apoptotic (%),U2OS [1]; [7],50%
same,Population Fragmented Nuclei (%),U2OS [1]; [7],5%
same,Population Healthy Nuclei (%),U2OS [1]; [7],89%
same,Population Hoechst High Intensity Objects (%),U2OS [1]; [7],2%
same,Population Membrane Permeable-Phenotype (%),U2OS [1]; [7],2%
same,Population Mitochondria Different-Phenotype (%),U2OS [1]; [7],9%
same,Population Mitotic Cells (%),U2OS [1]; [7],50%
same,Population Normal (%),U2OS [1]; [7],97%
same,Population Pyknosed Nuclei (%),U2OS [1]; [7],4%
same,Population Tubulin-Different-Phenotype (%),U2OS [1]; [7],15%
same,Total Cell Count,U2OS [1]; [7],251
same,Population Apoptotic (%),U2OS [1]; [8],20%
same,Population Fragmented Nuclei (%),U2OS [1]; [8],8%
same,Population Healthy Nuclei (%),U2OS [1]; [8],87%
same,Population Hoechst High Intensity Objects (%),U2OS [1]; [8],6%
same,Population Membrane Permeable-Phenotype (%),U2OS [1]; [8],1%
same,Population Mitochondria Different-Phenotype (%),U2OS [1]; [8],6%
same,Population Mitotic Cells (%),U2OS [1]; [8],80%
same,Population Normal (%),U2OS [1]; [8],93%
same,Population Pyknosed Nuclei (%),U2OS [1]; [8],3%
same,Population Tubulin-Different-Phenotype (%),U2OS [1]; [8],38%
same,Total Cell Count,U2OS [1]; [8],113
same,Growth Rate,Fibroblast; [9],1
same,Growth Rate,"Fibroblast; 0 h, replicate number 2, timepoint 0 hours",0
same,Growth Rate,"Fibroblast; 6 h, replicate number 1, timepoint 6 hours",0
same,Growth Rate,Fibroblast; [10],1
same,Growth Rate,Fibroblast; [11],0
same,Growth Rate,Fibroblast; [12],0
same,Growth Rate,"Fibroblast; 24 h, replicate number 2, timepoint 24 hours",1
same,Growth Rate,U2OS [2]; [9],0
same,Growth Rate,"U2OS [2]; 6 h, replicate number 2, timepoint 6 hours",0
same,Growth Rate,U2OS [2]; [10],0
same,Growth Rate,U2OS [2]; [11],0
same,Growth Rate,U2OS [2]; [12],0
